Experimental data gathered from unrelated publications.
Each line is one published result; the experiments were not run side by side.
Read-out: cell growth or viability

SMILES | cell line | assay | conditions | measurement | result
COc1nc(NCc2cn(-c3ccc(C(=O)Nc4ccccc4)cc3)nn2)nc(OC)n1 | Caco-2 | MTT | 72 h | IC50 | 208 nM
C[C@@H]1CC[C@@H]([C@](O)(CNCc2ccccc2)COCc2ccccc2)[C@H](OCc2ccccc2)C1 | A2780 | MTT | 10 µM, 72 h | inhibition | 90.4%
O=C1c2ccccc2C(=O)c2c(Oc3ccc(C(=O)C(Cl)Cl)cc3[N+](=O)[O-])cccc21 | NCI-H1650 | MTT | 2.5 µM | inhibition | 28.7%
COc1cccc(CNC[C@@](C)(O)[C@@H]2CC[C@@H](C)C[C@H]2OCc2ccccc2)c1 | A2780 | MTT | 10 µM, 72 h | inhibition | 32.9%
O=C(c1ccc(Oc2cccc(-c3ccccc3)c2)c([N+](=O)[O-])c1)C(Cl)Cl | NCI-H1650 | MTT | 2.5 µM | inhibition | 97.2%
COc1ccc(C(=O)Nc2ccc(-n3cc(CNc4nc(OC)nc(OC)n4)nn3)cc2)cc1 | Caco-2 | MTT | 72 h | IC50 | 722 nM
O=C(NO)c1ccc(CNc2nc3cccc(-c4ccc5c(c4)OCO5)n3n2)cc1 | TK-10 | SRB | – | GI50 | 520 nM
COc1ccc(COC[C@@](O)(CNCc2ccccc2)[C@@H]2CC[C@@H](C)C[C@H]2OCc2ccc(OC)cc2)cc1 | A2780 | MTT | 10 µM, 72 h | inhibition | 98%
CC(=O)Nc1ccc(Oc2ccc(C(=O)C(Cl)Cl)cc2[N+](=O)[O-])cc1 | NCI-H1650 | MTT | 2.5 µM | inhibition | 97.6%
O=C(O)c1cccnc1Nc1cccc(C(F)(F)F)c1 | NCI-H28 | CCK-8 | 72 h | GI50 | > 40000 nM
C=C(COCc1ccc(OC)cc1)[C@@H]1CC[C@@H](C)C[C@H]1OCc1ccc(OC)cc1 | A2780 | MTT | 30 µM, 72 h | inhibition | 27.4%
C=C(F)C(=O)N1CCN(c2nc(OC[C@@H]3CCCN3C)nc3c2CCN(c2cccc4cccc(Cl)c24)C3)C[C@@H]1CC#N | HCC44 | ATP luminescence | – | IC50 | > 10000 nM
COc1ccccc1CNC[C@@](C)(O)[C@@H]1CC[C@@H](C)C[C@H]1OCc1ccccc1 | A2780 | MTT | 10 µM, 72 h | inhibition | 58.5%
C=CC(=O)NC1CCN(c2ncc3ncnc(Nc4ccc(Oc5ccc6c(c5)ncn6C)c(C)c4)c3n2)CC1 | HCC44 | – | – | EC50 | 934 nM
C[C@@H]1CC[C@@H]([C@](C)(O)CNCc2cccc(F)c2)[C@H](OCc2ccccc2)C1 | A2780 | MTT | 30 µM, 72 h | inhibition | 98.8%
C=CC(=O)N1CCN(c2nc(=O)n(-c3c(C)ccnc3C(C)C)c3nc(-c4c(O)cccc4F)c(F)cc23)[C@@H](C)C1 | NCI-H2122 | ATP luminescence | – | IC50 | 90.1 nM
C[C@@H]1CC[C@@H]([C@](C)(O)CNCc2ccccc2)[C@H](OCc2ccccc2)C1 | A2780 | MTT | 10 µM, 72 h | inhibition | 91.6%
NC(=O)COc1ccc(C(=O)C(Cl)Cl)cc1[N+](=O)[O-] | NCI-H1650 | MTT | 2.5 µM | inhibition | 1.51%
COc1nc(NCc2cn(-c3ccc(NC(=O)c4ccc(Br)cc4)cc3)nn2)nc(OC)n1 | Caco-2 | MTT | 72 h | IC50 | 689 nM
N#Cc1ccc(Oc2ccc(C(=O)C(Cl)Cl)cc2[N+](=O)[O-])cc1 | NCI-H1650 | MTT | 2.5 µM | inhibition | 87.6%
COc1cccc2c1C(=O)c1c(O)c3c(c(O)c1C2=O)C[C@@](O)(C(=O)CO)C[C@@H]3O[C@H]1C[C@H](N)[C@H](O)[C@H](C)O1 | Caco-2 | MTT | 25 µg/mL, 48 h, serum-free | viability | 31.6%
CC(=O)c1ccc(Oc2ccc(C(=O)C(Cl)Cl)cc2[N+](=O)[O-])cc1 | NCI-H1650 | MTT | 2.5 µM | inhibition | 96.4%
C[C@@H]1CC[C@@H]([C@](O)(CNCc2ccccc2)COCc2ccc(F)cc2)[C@H](OCc2ccc(F)cc2)C1 | A2780 | MTT | 10 µM, 72 h | inhibition | 95.2%
CC(=O)OCCCOc1ccc(C(=O)C(Cl)Cl)cc1[N+](=O)[O-] | NCI-H1650 | MTT | 2.5 µM | inhibition | 39.6%
COc1ccc(NC(=O)c2ccc(-n3cc(CNc4nc(OC)nc(OC)n4)nn3)cc2)cc1 | Caco-2 | MTT | 72 h | IC50 | 435 nM
C=CC(=O)c1cccnc1Nc1cccc(C(F)(F)F)c1 | NCI-H28 | CCK-8 | 72 h | GI50 | 5110 nM
O=C(c1ccc(Oc2ccc3oc(=O)ccc3c2)c([N+](=O)[O-])c1)C(Cl)Cl | NCI-H1650 | MTT | 2.5 µM | inhibition | 96.8%
